From PMC6542364 (Journal of the American Chemical Society, 2019)

System: HS-5 cells
Assay: 3D cell spheroid formation from a 2D cell sheet
Format: cell-based
Conditions: co-incubation with pD1-B 200 μM, biotin e.g. 500 μM, 24 h
Method in brief: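 HS-5 fibroblast monolayers were kept in culture medium with the test compound at 200 μM for 24 h, with medium alone as control. In the competition arm, free biotin at 500 μM was co-incubated with the test compound. Cell clustering and spheroid formation were recorded by optical imaging.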

In the case of `O=C(O)CCCC[C@@H]1SC[C@@H]2NC(=O)N[C@@H]21` [biotin], the “effect of competing biotin on pD1-B-induced cell spheroid formation” value is reported as “blocks the formation of cell spheroids in a concentration dependent manner”.
